≈ marks a conversion by molar mass, not a printed value.
Experiments:
[1] = tested on: Mycobacterium tuberculosis; assay: Antitubercular activity against Mycobacterium tuberculosis H37Rv assessed as growth inhibition by Alamar-Blue assay; format: functional
[2] = Cytotoxicity against human A549 cells measured after 48 hrs by MTT assay; format: toxicity, cell-based
How it was run: (§1)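 Cells from ATCC grown in DMEM with 10% FBS at 37 °C in 5% CO2, harvested by trypsinization and seeded at 7500 cells per well. After 18 h, compound added at final 0.1, 1, 10 and 100 µM in triplicate. Plates incubated 48 h, then MTT for 60 min at 37 °C. Formazan dissolved in DMSO and read at 560 nm. Percent growth taken relative to control wells, with dose-response curves. Repeated three times, mean ± SD.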

[3] = Selectivity index, ratio of IC50 for human HepG2 cells to MIC for Mycobacterium tuberculosis H37Rv; format: toxicity, cell-based; settings: read-out: Ratio IC50
[4] = Cytotoxicity against human HepG2 cells measured after 48 hrs by MTT assay; format: toxicity, cell-based; how it was run: as §1
[5] = Selectivity index, ratio of IC50 for human A549 cells to MIC for Mycobacterium tuberculosis H37Rv; format: toxicity, cell-based; settings: read-out: Ratio IC50
[6] = Solubility of the compound at pH 10.2 by HPLC method; format: physicochemical; settings: buffer
How it was run: (§2)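 Compound diluted to a 5 mM DMSO working solution from a 10 mM stock. 5 µL added to 495 µL of buffer at the stated pH. Vortexed 5 min and centrifuged. Supernatant quantified by HPLC.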

[7] = Solubility of the compound at pH 7.4 by HPLC method; format: physicochemical; settings: buffer; how it was run: as §2
[8] = Solubility of the compound at pH 1.2 by HPLC method; format: physicochemical; settings: buffer; how it was run: as §2
[9] = Protein binding human plasma at 150 uM measured after 30 mins by equilibrium dialysis method; format: ADME, cell-free; settings: read-out: PPB (converted)
How it was run: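 Plasma spiked with 5 µL of 150 µM compound per 745 µL. Sampled at 0 h, then incubated 30 min at 37 °C. Rapid equilibrium dialysis of plasma against KH2PO4 buffer pH 7.4 for 4 h at 37 °C with shaking. Both chambers matrix-matched and precipitated with methanol containing tolbutamide internal standard. Analysed by LC-MS/MS.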

[10] = Metabolic stability in human liver microsomes at 1 or 50 uM measured after 30 to 60 mins in presence of cofactor by LC-MS/MS analysis; format: ADME
How it was run: (§3)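 Stock 10 mM in DMSO, diluted to a 50 µM working solution in acetonitrile:water (1:1). 2 µL of this added to 98 µL of buffer, microsomes and cofactor. Incubated at 37 °C for 15, 30, 45 and 60 min. Stopped with methanol containing internal standard, vortexed and centrifuged. Supernatant analysed by LC-MS/MS.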

[11] = Solubility of the compound at pH 4.5 by HPLC method; format: physicochemical; settings: buffer; how it was run: as §2
[12] = Metabolic stability in mouse liver microsomes at 1 or 50 uM measured after 30 to 60 mins in presence of cofactor by LC-MS/MS analysis; format: ADME; how it was run: as §3
[13] = Metabolic stability in human plasma at 50 uM measured after 60 mins by LC-MS/MS analysis; format: ADME, cell-free; settings: read-out: Stability
How it was run: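 Working solution at 50 µM in acetonitrile:water (1:1), from a 10 mM DMSO stock. 2 µL added to 98 µL of plasma and incubated 60 min at 37 °C. Quenched with methanol containing internal standard, centrifuged, and supernatant analysed by LC-MS/MS.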

[14] = Solubility of the compound at pH 2.2 by HPLC method; format: physicochemical; settings: buffer; how it was run: as §2
[15] = Cytotoxicity against mouse RAW cells assessed as reduction in cell viability at =>3 uM measured after 48 hrs by MTT assay; format: toxicity; settings: read-out: INH
[16] = Cytotoxicity against human THP1 cells assessed as reduction in cell viability at =>3 uM measured after 48 hrs by MTT assay; format: toxicity, cell-based, THP-1; settings: read-out: INH
[17] = tested on: Mycobacterium tuberculosis; assay: Antimycobacterial activity against Mycobacterium tuberculosis by broth microdilution assay; format: functional

Compound | MIC [1] [µg/mL] | IC50 at 48 h [2] [µM] | selectivity ratio [3] | IC50 at 48 h [4] [µM] | selectivity ratio [5] | fraction unbound at 0.5 h, 150 µM [9] | remaining at 1 h, 50 µM [13] [%] | also measured
Cc1c(C(=O)NN2CCN(C)CC2)nn(-c2ccc(Cl)cc2Cl)c1-c1ccc(Cl)cc1 | 25 (≈ 52.2 µM) | – | – | – | – | – | – | –
Cc1c(CNCc2ccccc2)nn(-c2ccc(Cl)cc2Cl)c1-c1ccc(Cl)cc1 | 6.25 (≈ 13.7 µM) | 55.8 | 4.2 | 57.4 | 4.1 | – | – | –
NNC(=O)c1ccncc1 [ISONIAZID] | 0.3 (≈ 2.19 µM) | – | – | – | – | – | – | –
Cc1c(C(=O)NCCCN(C)C)nn(-c2ccc(Cl)cc2Cl)c1-c1ccc(Cl)cc1 | 25 (≈ 53.7 µM) | – | – | – | – | – | – | –
C[Si]1(C)CCN(C(=O)c2cc(-c3ccc(Cl)cc3)n(-c3ccc(Cl)cc3)n2)CC1 | 6.25 (≈ 14.1 µM) | 68.3 | 4.18 | 59 | 4.85 | 0.0001 | 89.7 | solubility [6]: 1.28 µM (≈ 0.569 µg/mL); solubility [7]: 0.05 µM (≈ 0.0222 µg/mL); solubility [8]: 0.16 µM (≈ 0.0711 µg/mL); Stability [10]: 2.1%; solubility [11]: 0.13 µM (≈ 0.0578 µg/mL); Stability [12]: 3.9%; solubility [14]: 0.18 µM (≈ 0.08 µg/mL)
O=C1CCN(Cc2cc(-c3ccc(Cl)cc3)n(-c3ccc(Cl)cc3)n2)CC1 | 25 (≈ 62.5 µM) | – | – | – | – | – | – | –
COc1cccc2c1C(=O)c1c(O)c3c(c(O)c1C2=O)C[C@@](O)(C(=O)CO)C[C@@H]3O[C@H]1C[C@H](N)[C@H](O)[C@H](C)O1 [DOXORUBICIN] | – | 5.32 | – | 5.34 | – | – | – | –
Cc1c(C(=O)N2CCNCC2)nn(-c2ccc(Cl)cc2Cl)c1-c1ccc(Cl)cc1 | 25 (≈ 55.6 µM) | – | – | – | – | – | – | –
Cc1c(C(=O)NN2CCCCC2)nn(-c2ccc(Cl)cc2Cl)c1-c1ccc(Cl)cc1 [RIMONABANT] | 25 (≈ 53.9 µM) | – | – | – | – | – | – | –
CN1CCN(Cc2cc(-c3ccc(Cl)cc3)n(-c3ccc(Cl)cc3)n2)CC1 | 25 (≈ 62.3 µM) | – | – | – | – | – | – | –
CN(C)C(=O)c1cc(-c2ccc(Cl)cc2)n(-c2ccc(Cl)cc2)n1 | 25 (≈ 69.4 µM) | – | – | – | – | – | – | –
Cc1c(CN(C)C)nn(-c2ccc(Cl)cc2Cl)c1-c1ccc(Cl)cc1 | 6.25 (≈ 15.8 µM) | 57.2 | 2.3 | 36.3 | 3.62 | – | – | –
Cc1c(CN2CCNCC2)nn(-c2ccc(Cl)cc2Cl)c1-c1ccc(Cl)cc1 | 25 (≈ 57.4 µM) | – | – | – | – | – | – | –
C[Si]1(C)CCN(Cc2nn(-c3ccc(Cl)cc3Cl)c(-c3ccc(Cl)cc3)c2CO)CC1 | 6.25 (≈ 12.6 µM) | 61.9 | 2.41 | 30.4 | 4.92 | 0.0004 | 88.1 | solubility [6]: 2.39 µM (≈ 1.18 µg/mL); solubility [7]: 5.31 µM (≈ 2.63 µg/mL); solubility [8]: 44 µM (≈ 21.8 µg/mL); Stability [10]: 2.1%; solubility [11]: 41.6 µM (≈ 20.6 µg/mL); Stability [12]: 3.7%; solubility [14]: 42.5 µM (≈ 21 µg/mL)
Cc1c(CN2CC[Si](C)(C)CC2)nn(-c2ccc(Cl)cc2Cl)c1-c1ccc(Cl)cc1 | 1.17 (≈ 2.44 µM) | 54.2 | 30.5 | 51.9 | 31.9 | 0.0005 | 99.2 | cytotoxicity at 48 h [15]: 40 to 60%; solubility [6]: 10.9 µM (≈ 5.24 µg/mL); solubility [7]: 1.05 µM (≈ 0.503 µg/mL); solubility [8]: 41 µM (≈ 19.6 µg/mL); cytotoxicity at 48 h [16]: 40 to 60%; Stability [10]: 18.5%; solubility [11]: 34.2 µM (≈ 16.4 µg/mL); Stability [12]: 9.2%; solubility [14]: 40.6 µM (≈ 19.4 µg/mL)
Cc1c(CN2CCN(C)CC2)cc(-c2ccc(Cl)cc2)n1-c1ccc(Cl)cc1 | 0.7 (≈ 1.69 µM) | 91.5 | 44.4 | 71 | 57.2 | 0.0077 | 100 | cytotoxicity at 48 h [15]: 40 to 60%; cytotoxicity at 48 h [16]: 40 to 60%; MIC [17]: 0.7 to 1.5 µg/mL (≈ 1.69 to 3.62 µM)
C[Si]1(C)CCN(Cc2cc(-c3ccc(Cl)cc3)n(-c3ccc(Cl)cc3)n2)CC1 | 0.031 (≈ 0.072 µM) | 58.9 | 306 | 21.4 | 841 | 0.0007 | 100 | cytotoxicity at 48 h [15]: 40 to 60%; solubility [6]: 1.99 µM (≈ 0.857 µg/mL); solubility [7]: 3.72 µM (≈ 1.6 µg/mL); solubility [8]: 43 µM (≈ 18.5 µg/mL); cytotoxicity at 48 h [16]: 40 to 60%; Stability [10]: 20.3%; solubility [11]: 41.9 µM (≈ 18 µg/mL); Stability [12]: 6.3%; solubility [14]: 42.3 µM (≈ 18.2 µg/mL)
Clc1ccc(-c2cc(CN3CCCCC3)nn2-c2ccc(Cl)cc2)cc1 | 1.56 (≈ 4.04 µM) | – | – | – | – | 0.0011 | 91.7 | solubility [6]: 1.49 µM (≈ 0.576 µg/mL); solubility [7]: 11.4 µM (≈ 4.4 µg/mL); solubility [8]: 45 µM (≈ 17.4 µg/mL); Stability [10]: 60.1%; solubility [11]: 43.6 µM (≈ 16.8 µg/mL); Stability [12]: 26%; solubility [14]: 44.6 µM (≈ 17.2 µg/mL)
C[Si]1(C)CCN(NCc2cc(-c3ccc(Cl)cc3)n(-c3ccc(Cl)cc3)n2)CC1 | 0.39 (≈ 0.875 µM) | 73.2 | 99.8 | 86.8 | 84.2 | 0.0069 | 100 | cytotoxicity at 48 h [15]: 40 to 60%; solubility [6]: 38 µM (≈ 16.9 µg/mL); solubility [7]: 39.8 µM (≈ 17.7 µg/mL); solubility [8]: 43.1 µM (≈ 19.2 µg/mL); cytotoxicity at 48 h [16]: 40 to 60%; Stability [10]: 93.1%; solubility [11]: 44.3 µM (≈ 19.7 µg/mL); Stability [12]: 100%; solubility [14]: 43.2 µM (≈ 19.2 µg/mL)
Cc1c(CN2CCN(C)CC2)nn(-c2ccc(Cl)cc2Cl)c1-c1ccc(Cl)cc1 | 12.5 (≈ 27.8 µM) | 80.3 | 3.1 | 85 | 2.9 | – | – | –
O=C(c1cc(-c2ccc(Cl)cc2)n(-c2ccc(Cl)cc2)n1)N1CCNCC1 | 25 (≈ 62.3 µM) | – | – | – | – | – | – | –
Cc1c(CN2CCCCC2)nn(-c2ccc(Cl)cc2Cl)c1-c1ccc(Cl)cc1 | 12.5 (≈ 28.7 µM) | 88.8 | > 3.5 | > 100 | 3.1 | – | – | –
CN(C)CCCNC(=O)c1cc(-c2ccc(Cl)cc2)n(-c2ccc(Cl)cc2)n1 | 25 (≈ 59.9 µM) | – | – | – | – | – | – | –
